This note sets out measurements from ChEMBL document CHEMBL1926528, “Formulating a new basis for the treatment against botulinum neurotoxin intoxication: 3,4-Diaminopyridine prodrug design and characterization” (Bioorg Med Chem, 2011).

Structures are written as SMILES. Bounds are passed on as bounds.

Data set [1] addresses T1, Butyrylcholinesterase (Equus caballus, UniProt Q9N1N9). Briefly: Prodrug activation assessed as equine serum BChE-mediated 3,4-diaminopyridine release measured 3 hrs post enzymatic hydrolysis by reverse phase HPLC. To be noted: horse. Summed up:
(§1)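 Prodrug at 500 µM was incubated with 1.0 U eel AChE or equine BChE in 100 mM sodium phosphate pH 8.0 for 3 h at 37°C. Reaction was quenched with glacial acetic acid. Released 3,4-DAP was measured by C18 reverse-phase HPLC (TFA water/acetonitrile gradient, 254 and 320 nm) and quantified from peak area against authentic standards.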

Data set [2] has as its target T2, Acetylcholinesterase (Electrophorus electricus, UniProt O42275). Kind of data set: Inhibition of Electrophorus electricus Type V-S acetylcholinesterase using […] as substrate by spectrophotometric Ellman's assay. Summed up: (§2)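 Ellman method at 37°C in 100 mM sodium phosphate pH 8.0 with 360 µM DTNB. Substrate was 100 µM acetylthiocholine iodide for eel AChE or butyrylthiocholine iodide for equine BChE, each reconstituted in 1% gelatin buffer. Prodrug ranged 500 µM to 2 µM. Reaction started with 0.5 U enzyme; linear rates read at 412 nm. IC50 and Ki came from non-linear regression, with Ki from varied inhibitor and substrate concentrations.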
(In general: Ellman's reagent forms a yellow product with free thiols.)

For data set [3], the target named is T1, Butyrylcholinesterase. Briefly: Inhibition of equine serum BChE using butyrylthiocholine iodide as a substrate by spectrophotometric Ellman's assay. Summed up: as §2
Data set [4] addresses T2, Acetylcholinesterase. Briefly: Prodrug activation assessed as Electrophorus electricus Type V-S acetylcholinesterase mediated 3,4-diaminopyridine release measured 3 hrs post enzymatic hydrolysis by reverse phase HPLC. Summed up: as §1
Data set [5] relates to Serum. Kind of data set: Half life mouse serum by reverse phase HPLC. The format is ADME, cell-free. An outline of the steps: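 15 µl of 10 mM prodrug stock went into 85 µL mouse serum from clotted blood, pre-warmed to 37°C. Samples were taken at 0–120 min and extracted with cold acetonitrile; proteins were removed by centrifugation. Breakdown product 3,4-DAP was followed by reverse-phase HPLC. Half-life was calculated from 1-hour endpoint samples.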

Data set [6] in a line: Half life in iv dosed mouse. To be noted: in vivo. Type of data set: ADME, organism-based.

T2 sequence (O42275 whole entry): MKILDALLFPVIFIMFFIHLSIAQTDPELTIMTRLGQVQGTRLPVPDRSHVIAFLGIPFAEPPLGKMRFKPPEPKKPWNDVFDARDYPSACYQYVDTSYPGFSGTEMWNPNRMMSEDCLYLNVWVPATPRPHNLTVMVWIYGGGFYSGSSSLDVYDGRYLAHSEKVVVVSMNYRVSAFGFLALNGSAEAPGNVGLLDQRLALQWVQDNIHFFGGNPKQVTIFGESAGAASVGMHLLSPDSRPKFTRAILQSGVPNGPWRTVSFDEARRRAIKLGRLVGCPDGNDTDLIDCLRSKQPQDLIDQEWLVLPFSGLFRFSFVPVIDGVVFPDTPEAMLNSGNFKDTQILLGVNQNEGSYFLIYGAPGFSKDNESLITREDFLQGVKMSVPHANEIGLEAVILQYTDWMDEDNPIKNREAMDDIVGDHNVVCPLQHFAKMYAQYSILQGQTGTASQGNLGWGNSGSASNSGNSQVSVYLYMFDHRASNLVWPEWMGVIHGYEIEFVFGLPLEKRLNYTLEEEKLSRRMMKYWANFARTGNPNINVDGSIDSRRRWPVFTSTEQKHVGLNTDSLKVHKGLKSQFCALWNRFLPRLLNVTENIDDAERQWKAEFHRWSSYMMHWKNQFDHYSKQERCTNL
T1 sequence (Q9N1N9 whole entry): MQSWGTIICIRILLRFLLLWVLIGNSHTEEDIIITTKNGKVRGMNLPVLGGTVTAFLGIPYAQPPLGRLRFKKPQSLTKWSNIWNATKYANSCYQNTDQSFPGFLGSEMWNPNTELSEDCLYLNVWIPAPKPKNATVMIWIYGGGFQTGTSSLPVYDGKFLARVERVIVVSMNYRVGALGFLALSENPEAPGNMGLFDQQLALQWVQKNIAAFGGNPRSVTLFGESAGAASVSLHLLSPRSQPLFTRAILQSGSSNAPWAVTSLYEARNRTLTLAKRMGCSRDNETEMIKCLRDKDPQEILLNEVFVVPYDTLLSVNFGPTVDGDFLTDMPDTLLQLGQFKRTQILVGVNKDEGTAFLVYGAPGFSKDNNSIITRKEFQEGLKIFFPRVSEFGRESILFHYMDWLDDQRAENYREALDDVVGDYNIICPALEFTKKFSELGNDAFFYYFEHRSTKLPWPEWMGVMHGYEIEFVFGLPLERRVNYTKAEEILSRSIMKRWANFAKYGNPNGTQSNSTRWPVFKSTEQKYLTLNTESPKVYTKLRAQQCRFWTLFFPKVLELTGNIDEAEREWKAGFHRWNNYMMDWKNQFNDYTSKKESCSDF

As for `CC(=O)Oc1ccc(COC(=O)Nc2ccncc2N)cc1`, the Drug metabolism in data set [1] and in data set [4] was 0 µM each time. In addition, the IC50 (as a rule, the midpoint of a concentration-inhibition curve) in data set [2] was found to be 49.4 µM; in data set [3] it was 10.6 µM. Also, the Ki (in general, a measure of affinity in units of concentration, obtained from inhibition or displacement) in data set [2] is 10.9 µM; in data set [3], 1.6 µM.

In the case of `CCC(=O)Oc1ccc(COC(=O)Nc2ccncc2N)cc1`, the Drug metabolism was determined as 82 µM in data set [1] and 145 µM in data set [4]. Moreover, the IC50 in data set [2] was found to be 5.2 µM; in data set [3], 129 µM. Moreover, the inhibition constant (Ki) stood at 5.7 µM in data set [2] and 25 µM in data set [3]. In addition, the t1/2 in data set [5] is listed as 1.2 min.

Turning to `CCCC(=O)Oc1ccc(COC(=O)Nc2ccncc2N)cc1`, the Drug metabolism is 71 µM in data set [1] and 10 µM in data set [4]. Also, the half-inhibitory concentration (IC50) in data set [2] is 48.8 µM; in data set [3], 111 µM. Besides, the inhibition constant Ki in data set [2] stood at 12.1 µM; in data set [3], 14.4 µM.

As to `CC(C)C(=O)Oc1ccc(COC(=O)Nc2ccncc2N)cc1`, the values for the Drug metabolism in data set [1] and in data set [4] were 82 µM and 105 µM, respectively. The half-inhibitory concentration (IC50) in data set [2] was determined as 8.5 µM; in data set [3], 122 µM. The Ki amounted to 3.9 µM in data set [2] and 42 µM in data set [3]. In data set [5], this compound showed a t1/2 of 1.9 min.

As to `CC(C)CC(=O)Oc1ccc(COC(=O)Nc2ccncc2N)cc1`, the Drug metabolism in data set [1] was 83 µM; in data set [4] it was 12 µM. The figures for the IC50 in data set [2] and in data set [3] were 11.9 µM and 87.7 µM, respectively. For the same compound, the results for the inhibition constant Ki in data set [2] and in data set [3] were 55.4 µM and 38.4 µM, respectively.

As to `Nc1cnccc1NC(=O)OCc1ccc(OC(=O)C2CCCC2)cc1`, the Drug metabolism in data set [1] amounted to 79 µM; in data set [4], 34 µM. In addition, the IC50 turned out to be 11.6 µM in data set [2] and 77.5 µM in data set [3]. The figures for the Ki in data set [2] and in data set [3] were 6.8 µM and 37.2 µM, respectively.

Turning to `Nc1cnccc1NC(=O)OCc1ccc(OC(=O)c2ccccc2)cc1`, the Drug metabolism turned out to be 0 µM in data set [1] and 1 µM in data set [4]. Moreover, the values for the IC50 in data set [2] and in data set [3] were 167 µM and 392 µM, respectively.

`COc1cccc(C(=O)Oc2ccc(COC(=O)Nc3ccncc3N)cc2)c1`: the Drug metabolism was 0 µM in data set [1] and 2 µM in data set [4]. For the same compound, the figures for the IC50 in data set [2] and in data set [3] were 163 µM and 61.7 µM, respectively.

As for `Nc1cnccc1NC(=O)OCc1ccc(OC(=O)Cc2ccccc2)cc1`, the Drug metabolism in data set [1] and in data set [4] was 0 µM throughout. Also, the IC50 amounted to 136 µM in data set [2] and 32.2 µM in data set [3]. Besides, the inhibitory constant (Ki) in data set [3] stood at 30.7 µM.

Turning to `CC(C)C(=O)OCc1ccccc1COC(=O)Nc1ccncc1N`, the figures for the Drug metabolism in data set [1] and in data set [4] were 5 µM and 29 µM, respectively. Besides, the half-inhibitory concentration (IC50) in data set [2] was 496 µM; in data set [3], more than 500 µM.

For the compound `CC(C)C(=O)OCCOC(=O)Nc1ccncc1N`, the Drug metabolism in data set [1] is 4 µM; in data set [4], 0 µM. The IC50 in data set [2] turned out to be 25.9 µM; in data set [3] it was 61.9 µM. Moreover, the Ki in data set [2] and in data set [3] was more than 500 µM throughout.

In the case of `COC(=O)Nc1cnccc1N`, the Drug metabolism in data set [1] and in data set [4] was 0 µM in each case. The half-maximal inhibitory concentration (IC50) in data set [2] and in data set [3] was more than 500 µM in each case.

Turning to `COC(=O)Nc1ccncc1NC(=O)OC`, the Drug metabolism in data set [1] and in data set [4] was 0 µM in each case. The IC50 in data set [2] amounted to 36.3 µM; in data set [3], 417 µM. Also, the Ki in data set [2] and in data set [3] was more than 500 µM in each case.

As to `COC(=O)Nc1ccncc1N`, the Drug metabolism in data set [1] and in data set [4] was 0 µM each time. For the same compound, the IC50 stood at 45.6 µM in data set [2] and 491 µM in data set [3].

As to `CC(=O)Nc1ccncc1N`, the Drug metabolism in data set [1] and in data set [4] was 0 µM each time. The 50% inhibitory concentration (IC50) is 61.3 µM in data set [2] and more than 500 µM in data set [3]. In addition, the Ki in data set [2] was determined as 32.5 µM; in data set [3], 173 µM.

Regarding `CC(=O)Nc1ccncc1NC(C)=O`, the Drug metabolism in data set [1] and in data set [4] was 0 µM each time. Also, the IC50 amounted to 34.2 µM in data set [2] and 404 µM in data set [3].

`Nc1cnccc1NC(=O)c1ccccc1`: the Drug metabolism in data set [1] and in data set [4] was 0 µM in each case. The IC50 in data set [2] and in data set [3] was more than 500 µM in each case.

With `Nc1cnccc1NC(=O)C1CCCC1`, the Drug metabolism in data set [1] was 8 µM; in data set [4], 4 µM. Besides, the concentration for half-maximal inhibition (IC50) in data set [2] and in data set [3] was more than 500 µM in each case.

For `CC(C)OC(=O)CCC(=O)Nc1ccncc1N`, the values for the Drug metabolism in data set [1] and in data set [4] were 5.8 µM and 3.4 µM, respectively. For the same compound, the figures for the IC50 in data set [2] and in data set [3] were 88.3 µM and 97.4 µM, respectively. The values for the Ki in data set [2] and in data set [3] were 3.2 µM and 62 µM, respectively. This compound yielded a t1/2 in data set [5] of 165 min.

Take `Nc1cncc(N)c1N`: the half-life (commonly the time needed for the level to fall by half in the phase considered) in data set [6] was 18.6 min.

`C#CC[n+]1ccc(N)c(N)c1` had a half-life in data set [6] of 72 min.
